Results collected from several papers.
Protocols differ between the studies behind these lines.
Cell line: DU-145
Observed: cell growth or viability

| Compound | method | time | IC50 [µM] |
| --- | --- | --- | --- |
| C[C@@H]1C[C@H](c2ccc(Br)cc2)c2c(cc3ccccn23)C(=O)O1 (racemic) | resazurin | 72 h | 34.4 |
| O=c1ccn(Cc2cn(-c3c4ccccc4nc4ccccc34)nn2)c(=O)[nH]1 | MTT | – | 59.3 |
| Cc1ccc(S(=O)(=O)N(C)CC(=O)N(Cc2ccc(C3CCCCC3)cc2)c2ccc(C(=O)O)c(O)c2)cc1 | – | – | 37.2 |
| Oc1ccc(C(c2c[nH]c3ccccc23)c2c[nH]c3ccccc23)cc1 | MTT | 48 h | 48 |
| Cc1cc(=O)[nH]c(=O)n1Cc1cn(-c2c3ccccc3nc3ccccc23)nn1 | MTT | – | 26.1 |
| Cn1cc(C(c2ccc(C(=O)O)cc2)c2cn(C)c3ccccc23)c2ccccc21 | MTT | 48 h | > 100 |
| COc1cc(Nc2nccc(-c3cnn4nc(OC)ccc34)n2)cc(C(F)(F)F)c1 | ATP luminescence | – | 0.38 |
| CC(C)C(=O)Nc1ccc([N+](=O)[O-])c(C(F)(F)F)c1 | CCK-8 | 48 h | > 50 |
| C[C@@H]1C[C@H](c2cccc(F)c2)c2c(cc3ccccn23)C(=O)O1 (racemic) | resazurin | 72 h | > 100 |
| COc1cccc2c1C(=O)c1c(O)c3c(c(O)c1C2=O)C[C@@](O)(C(=O)CO)C[C@@H]3O[C@H]1C[C@H](N)[C@H](O)[C@H](C)O1 | WST-1 | 72 h | 0.03 |
| O=C(O)C(c1c[nH]c2ccccc12)c1c[nH]c2ccccc12 | MTT | 48 h | > 100 |
| COc1cc(OC)cc([C@H]2C[C@@H](C)OC(=O)c3cc4ccccn4c32)c1 (racemic) | resazurin | 72 h | 52.4 |
| FC(F)(F)c1ccc(C(c2c[nH]c3ccccc23)c2c[nH]c3ccccc23)cc1 | MTT | 48 h | 47 |
| COc1cccc2c1C(=O)c1c(O)c3c(c(O)c1C2=O)C[C@@](O)(C(=O)CO)C[C@@H]3O[C@H]1C[C@H](N)[C@H](O)[C@H](C)O1 | resazurin | 72 h | 0.095 |
| Cn1cc(C(c2cccc(/C=C/C(=O)O)c2)c2cn(C)c3ccccc23)c2ccccc21 | MTT | 48 h | > 100 |
| C[C@@H]1C[C@H](c2cccc(Cl)c2)c2c(cc3ccccn23)C(=O)O1 (racemic) | resazurin | 72 h | 54.7 |
| O=C(O)/C=C/c1ccc(C(c2c[nH]c3ccccc23)c2c[nH]c3ccccc23)s1 | MTT | 48 h | 90 |
| COC1=CC(=O)N(C(=O)[C@@H](CCC(Cl)(Cl)Cl)NC(=O)C(C)(C)C)[C@@H]1CCC(Cl)Cl | resazurin | 72 h | > 35 |
| C[C@@H]1C[C@H](c2ccccc2)c2c(cc3ccccn23)C(=O)O1 (racemic) | resazurin | 72 h | > 100 |
| C[C@H]1O[C@@H](n2cc(F)c(=O)[nH]c2=O)[C@H](O)[C@@H]1O | CCK-8 | 48 h | > 50 |
| COc1cc([C@H]2C[C@@H](C)OC(=O)c3cc4ccccn4c32)cc(OC)c1OC (racemic) | resazurin | 72 h | 36.9 |
| O=C(O)/C=C/c1cccc(C(c2c[nH]c3ccccc23)c2c[nH]c3ccccc23)c1 | MTT | 48 h | > 100 |
